Assay outcomes deposited in PubChem BioAssay by Sanford-Burnham Center for Chemical Genomics.
MPTP inh = blocks calcium-induced mitochondrial swelling. isolated mouse mitochondria, Ca2+ swelling absorbance, 30 min. inhibition, % at 10 µM. 360,000 tested, 1.4% active;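 active means inhibition of 50% or more, scaled per plate between neutral and stimulator controls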;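 further: 0% = DMSO wells given calcium and 100% = 1 mM EGTA wells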
EBI2 block = blocks human EBI2 receptor beta-arrestin signaling. AID 651636. 360,000 tested, 0.81% active. EBI2 beta-arrestin recruitment, luminescence, 7a,25-OHC stimulated. P32249. inhibition, % at 5 µM; in the data active means inhibition above about 38%;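 further: enzyme fragment complementation signal reports receptor beta-arrestin coupling in cells; 0% = agonist plus DMSO wells and 100% = wells without agonist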
Target sequence (P32249 whole entry, looked up, the tested form may be a part): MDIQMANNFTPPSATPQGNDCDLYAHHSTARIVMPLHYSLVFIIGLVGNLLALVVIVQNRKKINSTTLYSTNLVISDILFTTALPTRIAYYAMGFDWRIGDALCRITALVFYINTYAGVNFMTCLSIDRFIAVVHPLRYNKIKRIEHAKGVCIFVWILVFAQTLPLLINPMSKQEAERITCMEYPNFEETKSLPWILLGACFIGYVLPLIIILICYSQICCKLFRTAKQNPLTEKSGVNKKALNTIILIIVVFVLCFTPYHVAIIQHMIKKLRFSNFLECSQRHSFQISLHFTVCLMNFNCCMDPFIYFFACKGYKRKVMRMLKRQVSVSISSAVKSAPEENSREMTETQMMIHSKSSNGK
SENP1 inh = SENP1 (human) catalytic domain inhibition | inhibition, % at 10 µM | Q9P0U3 | 360,000 tested, 0.21% active | recombinant SENP1 catalytic domain, CyPet-SUMO1-YPet FRET cleavage;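 active means inhibition at least 30% at 10 µM, raw YFP signal under a set limit, fluorescence ratio 0.5 to 1.5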;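 further: 0% = enzyme with DMSO and 100% = no enzyme wells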
Target sequence (Q9P0U3 419-644 limits assumed): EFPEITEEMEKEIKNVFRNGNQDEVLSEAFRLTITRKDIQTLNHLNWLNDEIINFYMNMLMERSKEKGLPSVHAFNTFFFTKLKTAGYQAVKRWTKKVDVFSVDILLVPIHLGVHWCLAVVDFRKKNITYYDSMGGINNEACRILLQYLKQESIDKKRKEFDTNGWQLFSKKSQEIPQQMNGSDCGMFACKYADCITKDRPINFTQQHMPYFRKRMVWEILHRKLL
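Assay system – human recombinant His6-tagged SENP1 catalytic domain enzyme · Input – SENP1 enzyme, 20 pM final · Buffer or medium – Tris pH 8 buffer plus EDTA, NaCl, BME, BSA, NP40, catalase · Schedule – 50 min reaction at room temperature · Technique – FRET read of cyan and yellow fluorescence · Control set – no-enzyme wells low, DMSO-plus-enzyme wells high control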
NR3A LBD binder = modulators (binders) of human NR3A ligand-binding domain | 340,000 tested, 2.5% active | AID 1259313 | NR3A LBD differential scanning fluorimetry, Tm shift; 0% = protein alone, 100% = glycine-bound protein | Tm shift relative to glycine control, % at 25 µM;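 active means melting temperature shift of at least 10% of the positive control shift, at one fixed dose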
The depositor's hits bear a star. In the library only some 4.4% were active in any assay of this set; here they are far more common.

How did CCSc1nc2c(c(=O)[nH]c(=O)n2C)n1C/C=C(/C)Cl do in these assays?
MPTP inh: 0; EBI2 block: 1; SENP1 inh: -1; NR3A LBD binder: -1

What do the screens show for `Cc1cc(C(=O)N/N=C/C=C/c2ccccc2)n[nH]1`?
MPTP inh: 0; EBI2 block: 4; SENP1 inh: 3; NR3A LBD binder: -429

What do the screens show for `CCC1CCc2c(sc(NC(=O)c3ccco3)c2C(N)=O)C1` (stereo not drawn)?
MPTP inh: 1; EBI2 block: -14; SENP1 inh: -26; NR3A LBD binder: 715*

Results for COC(=O)c1ccccc1N=Nc1c(N)n[nH]c1N ?
MPTP inh: 1; EBI2 block: 7; SENP1 inh: 3; NR3A LBD binder: 3

What do the screens show for `Cn1c(O)c(/C=N/NC(=O)c2cc3ccccc3cc2O)c2ccccc21`?
MPTP inh: 8; EBI2 block: 0; SENP1 inh: -25; NR3A LBD binder: 21*

Results for O=C(NCCCN1CCOCC1)c1ccc(Cl)c([N+](=O)[O-])c1 ?
MPTP inh: 1; EBI2 block: 16; SENP1 inh: 3; NR3A LBD binder: 1

How did COc1ccc(CCNc2cc(C)nc3c(-c4ccc(Cl)cc4)cnn23)cc1OC do in these assays?
MPTP inh: 2; EBI2 block: 19; SENP1 inh: -18; NR3A LBD binder: 1

How did O=C(Nc1nc(-c2ccccc2Cl)cs1)c1cccnc1 do in these assays?
MPTP inh: 2; EBI2 block: 0; SENP1 inh: 3; NR3A LBD binder: 10*

How did Cc1ccc(NC(=O)C(OC(=O)c2cnc(C)cn2)c2ccccc2)c([N+](=O)[O-])c1 (stereo not drawn) do in these assays?
MPTP inh: 0; EBI2 block: -1; SENP1 inh: 5; NR3A LBD binder: 2

How did Nn1c(SCC(=O)Nc2ccc3c(c2)OCO3)nnc1-c1ccc(Cl)cc1 do in these assays?
MPTP inh: 0; EBI2 block: 0; SENP1 inh: 0; NR3A LBD binder: 18*

How did O=C(NCCc1c[nH]c2ccccc12)c1ccc(-n2cnnn2)cc1 do in these assays?
MPTP inh: 1; EBI2 block: -4; SENP1 inh: 1; NR3A LBD binder: 13*

How did Cc1ccc(N2CCN(C(CCc3ccccc3)C(=O)Nc3c(C)cccc3C)CC2)cc1 (stereo not drawn) do in these assays?
MPTP inh: 2; EBI2 block: 13; SENP1 inh: 2

How did O=C(N/N=C/c1ccc(O)cc1)c1[nH]c2ccc(Br)cc2c1-c1ccccc1 do in these assays?
MPTP inh: 2; EBI2 block: -4; SENP1 inh: 3; NR3A LBD binder: 29*

What do the screens show for `Cc1c(C(C)C)c(=O)n(-c2ccc(S(=O)(=O)NC3CCCCC3)cc2)n1C`?
MPTP inh: 33; EBI2 block: -10; SENP1 inh: 0; NR3A LBD binder: -1

Results for CCOC(=O)C1=C(C)N=c2s/c(=C\c3ccc(C(=O)O)cc3)c(=O)n2C1c1ccc(F)cc1 (stereo not drawn) ?
MPTP inh: 1; EBI2 block: -1; SENP1 inh: 13; NR3A LBD binder: 3

What do the screens show for `COc1ccc(C(N)=S)cc1`?
MPTP inh: 0; EBI2 block: -14; SENP1 inh: 3; NR3A LBD binder: 29*

Results for O=C(/C=C/c1cccnc1)c1ccc(NC(=O)c2cccc(Br)c2)cc1 ?
MPTP inh: -3; EBI2 block: -3; SENP1 inh: 1; NR3A LBD binder: 26*

How did COc1ccc(/C=C2\C(=O)ON=C2c2ccccc2)cc1 do in these assays?
MPTP inh: 1; EBI2 block: -7; SENP1 inh: 4; NR3A LBD binder: 19*

What do the screens show for `CCCCN([C@H](CO)C(C)C)S(=O)(=O)c1ccccc1Br`?
MPTP inh: -2; EBI2 block: -1; SENP1 inh: 1; NR3A LBD binder: 0

Results for O=C1C=C(Nc2ccccc2)CC(c2ccccc2)C1 (stereo not drawn) ?
MPTP inh: -2; EBI2 block: 12; SENP1 inh: 2; NR3A LBD binder: -2

How did O=C(N/N=C/c1cc2c(cc1Br)OCO2)c1cc2ccccc2o1 do in these assays?
MPTP inh: 0; EBI2 block: 11; SENP1 inh: -1; NR3A LBD binder: 13*

Results for CCC(=O)N1CCc2cc(Br)cc(S(=O)(=O)CC(=O)OC)c21 ?
MPTP inh: 1; EBI2 block: -5; SENP1 inh: 0; NR3A LBD binder: 14*

What do the screens show for `Cc1cc(NS(=O)(=O)c2ccc(NC(=O)CCSc3ccc(F)cc3)cc2)nc(C)n1`?
MPTP inh: 0; EBI2 block: -4; SENP1 inh: 1; NR3A LBD binder: 1

What do the screens show for `O=C(Nc1ccc(NC(=O)c2cccs2)cc1)c1cccnc1`?
MPTP inh: 0; EBI2 block: -4; SENP1 inh: 2; NR3A LBD binder: 8

Results for CC(C)(C)NC(=O)c1nn(Cc2ccccc2)c(=O)c2ccccc12 ?
MPTP inh: -2; EBI2 block: -4; SENP1 inh: -1; NR3A LBD binder: 0

Results for O=C(Nc1cccc([N+](=O)[O-])c1)c1cc(S(=O)(=O)N2CCOCC2)cs1 ?
MPTP inh: -1; EBI2 block: 0; SENP1 inh: 2; NR3A LBD binder: 22*

Results for Cc1ccc(NC(=O)Nc2ccnc(-c3cccnc3)n2)cc1 ?
MPTP inh: 1; EBI2 block: 11; SENP1 inh: 1; NR3A LBD binder: 34*

How did Cc1cccc2cc3c(N)c(C#N)sc3nc12 do in these assays?
MPTP inh: 15; EBI2 block: 2; SENP1 inh: -23; NR3A LBD binder: 36*

What do the screens show for `Cc1ccc(C)c(-c2cc(C(=O)Nc3nccs3)c3ccccc3n2)c1`?
MPTP inh: 0; EBI2 block: -31; SENP1 inh: -1; NR3A LBD binder: -1

How did C=CCn1c(SCC(=O)Nc2ccc(O)cc2)nc2sc(CC)cc2c1=O do in these assays?
MPTP inh: 0; EBI2 block: -3; SENP1 inh: 1; NR3A LBD binder: 33*

How did S=C(NCCCN1CCOCC1)NN=C1c2ccccc2-c2ccccc21 do in these assays?
MPTP inh: 0; EBI2 block: 12; SENP1 inh: 1

Results for CCOc1ccccc1CN1CCNC(=O)C1CC(=O)NCc1ccccn1 (stereo not drawn) ?
MPTP inh: 0; EBI2 block: -4; SENP1 inh: -16; NR3A LBD binder: 1

What do the screens show for `CSCCC(NC(=O)COc1ccccc1)C(=O)OCC(=O)c1ccccc1` (stereo not drawn)?
MPTP inh: 0; EBI2 block: -11; SENP1 inh: 2; NR3A LBD binder: 0
